From ChEMBL document CHEMBL1125694, “Fluorinated sugar analogues of potential anti-HIV-1 nucleosides” (J Med Chem, 1991) come the findings set out here.

Activity calls are given as the source filed them. The calls are words filed in the database; no cut-off is given here.

Common to all, as to assay type: functional, cell-based
Test [1] deals with HL-60. In words: Inhibition of human promyelocytic leukemic cell (HL-60) by […]-microculture tetrazolium assay. A digest of the protocol:
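HL-60 cells exposed 4 days to five or six concentrations of each nucleoside, in duplicate. Then PMS-XTT mixture (0.075 mM PMS with 1 mg/mL XTT) added for 6 h at 37 °C. Absorbance at 450 and 630 nm. Median inhibitory concentration (IC50) derived.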

The subject of test [2] is HL-60. In words: Inhibition of human promyelocytic leukemic cell (HL-60) trypan blue exclusion assay. The method, boiled down:
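HL-60 growth inhibition by trypan blue exclusion, five or six concentrations per nucleoside, in duplicate. Median inhibitory concentration (IC50) derived.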

The test system of test [3] is H9. In words: Anti-HIV activity in H9 cell line; Not active. The following applies: Homo sapiens.
For test [4], the system named is H9. In words: Compound was tested for anti-HIV activity in H9 cell line; Active. As to conditions: Homo sapiens.
For test [5], the system named is H9. In words: Compound was tested for anti-HIV activity in H9 cell line; Not active. As to conditions: Homo sapiens.
The subject of test [6] is MT4. In words: Compound was tested for anti-HIV activity in MT-4 cell line; Not active. The following applies: Homo sapiens.

A word on the IC50: it is the point on the concentration scale where inhibition reaches its midpoint. A higher IC50 goes with lower potency. For the compound `Cc1cn(C2OC(COC(c3ccccc3)(c3ccccc3)c3ccccc3)CC2F)c(=O)nc1N` (centres undefined), the IC50 in test [1] and in test [2] was greater than 1000 µM each time. Besides, the result in test [3] was inactive.
Regarding `Cc1cn2c(nc1=O)O[C@@H]1C[C@H]2O[C@@H]1CO`, the IC50 in test [1] and in test [2] was greater than 1000 µM throughout. Further, in test [3], the result was inactive.
Turning to `Cc1cn([C@@H]2O[C@H](CO)[C@@H](O)[C@@H]2O)c(=O)[nH]c1=O`, the IC50 in test [1] and in test [2] was greater than 1000 µM in each case. Also, the result in test [3] was inactive.
As to `Cc1cn(C2OC(COC(c3ccccc3)(c3ccccc3)c3ccccc3)C(F)C2O)c(=O)[nH]c1=O` (centres undefined), the concentration for half-maximal inhibition (IC50) in test [1] and in test [2] was greater than 1000 µM each time. Further, the outcome in test [3] was inactive.
Take `Cc1cn([C@@H]2O[C@H](CO)[C@@H](F)[C@H]2F)c(=O)[nH]c1=O`: the IC50 in test [1] and in test [2] was greater than 1000 µM in each case. The outcome in test [3] was inactive.
As for `Cc1cn(C2OC(COC(c3ccccc3)(c3ccccc3)c3ccccc3)C(N=[N+]=[N-])C2O)c(=O)[nH]c1=O` (centres undefined), the IC50 in test [1] and in test [2] was greater than 1000 µM each time. In addition, the result in test [3] was inactive.
In the case of `Cc1cn2c(nc1=O)O[C@@H]1[C@H](F)[C@H]2O[C@@H]1COC(c1ccccc1)(c1ccccc1)c1ccccc1`, the IC50 in test [1] and in test [2] was greater than 1000 µM in each case. Further, the outcome in test [3] was inactive.
`Cc1cn([C@@H]2O[C@H](COC(c3ccccc3)(c3ccccc3)c3ccccc3)[C@@H](OS(C)(=O)=O)[C@@H]2F)c(=O)[nH]c1=O`: the IC50 in test [1] and in test [2] was greater than 1000 µM throughout. In test [3], the outcome was inactive.
On to `Cc1cn([C@@H]2O[C@H](COC(=O)c3ccccc3)[C@@H](O)[C@@H]2F)c(=O)[nH]c1=O`, for which the IC50 in test [1] and in test [2] was greater than 1000 µM each time. For the same compound, the outcome in test [3] was inactive.
`Cc1cn([C@H]2C[C@H](F)[C@@H](CO)O2)c(=O)[nH]c1=O`: the result in test [4] was Active.
As for `Cc1cn([C@@H]2O[C@H](CO)[C@@H](O)[C@@H]2F)c(=O)[nH]c1=O` [5-METHYL-2'-FLUOROARAURACIL], the IC50 in test [1] and in test [2] was greater than 1000 µM in each case. Further, the result in test [3] was inactive.
As for `Cc1cn(C2OC(CO)C(F)C2F)c(=O)nc1N` (centres undefined), the figures for the IC50 in test [1] and in test [2] were 234 µM and 123 µM, respectively. Also, in test [3], the outcome was inactive.
The like results for `CC(=O)OCC1OC(n2cc(C)c(=O)[nH]c2=O)CC1F` (centres undefined) were, in that order, greater than 1000 µM, greater than 1000 µM and “inactive”.
The like results for `Cc1cn([C@@H]2O[C@H](COC(c3ccccc3)(c3ccccc3)c3ccccc3)[C@H](O)[C@H]2N=[N+]=[N-])c(=O)[nH]c1=O` were, in that order, greater than 1000 µM, greater than 1000 µM and “inactive”.
As to `Cc1cn(C2OC(COC(=O)c3ccccc3)C(F)C2F)c(=O)[nH]c1=O` (centres undefined), the IC50 in test [1] and in test [2] was greater than 1000 µM in each case. Besides, the result in test [3] was inactive.
Consider `Cc1cn(C2OC(COC(c3ccccc3)(c3ccccc3)c3ccccc3)C(N=[N+]=[N-])C2F)c(=O)[nH]c1=O` (centres undefined), for which the IC50 in test [1] and in test [2] was greater than 1000 µM each time. The outcome in test [3] was inactive.
For the compound `Cc1cn([C@H]2C[C@H](OS(C)(=O)=O)[C@@H](COS(C)(=O)=O)O2)c(=O)[nH]c1=O`, the IC50 in test [1] and in test [2] was greater than 1000 µM in each case. Moreover, the outcome in test [3] was inactive.
On to `Cc1cn([C@@H]2O[C@H](CO)[C@@H](F)[C@H]2N=[N+]=[N-])c(=O)[nH]c1=O`, for which the IC50 in test [1] and in test [2] was greater than 1000 µM throughout. The result in test [3] was inactive.
`Cc1cn([C@@H]2O[C@H](CO)C[C@H]2F)c(=O)nc1N`: the IC50 in test [1] and in test [2] was greater than 1000 µM in each case. In test [3], the outcome was inactive.
For the compound `Cc1cn2c(nc1=O)O[C@H]1[C@H](O)[C@@H](COC(c3ccccc3)(c3ccccc3)c3ccccc3)O[C@H]12`, the IC50 in test [1] and in test [2] was greater than 1000 µM each time. The result in test [3] was inactive.
`Cc1cn([C@@H]2O[C@H](CO)C[C@H]2F)c(=O)[nH]c1=O`: the IC50 in test [1] and in test [2] was greater than 1000 µM each time. Moreover, in test [3], the result was inactive.
For `Cc1cn(C2OC(COC(c3ccccc3)(c3ccccc3)c3ccccc3)CC2F)c(=O)nc1-n1cncn1` (centres undefined), the IC50 in test [1] and in test [2] was greater than 1000 µM in each case. Moreover, the result in test [3] was inactive.
On to `Cc1cn([C@@H]2O[C@H](CO)[C@@H](OC(c3ccccc3)(c3ccccc3)c3ccccc3)[C@H]2OC(c2ccccc2)(c2ccccc2)c2ccccc2)c(=O)[nH]c1=O`, for which the IC50 in test [1] and in test [2] was greater than 1000 µM in each case. Further, in test [5], the outcome was inactive.
Turning to `Cc1cn2c(nc1=O)O[C@@H]1C[C@H]2O[C@@H]1COS(C)(=O)=O`, the IC50 in test [1] and in test [2] was greater than 1000 µM in each case. The outcome in test [3] was inactive.
Turning to `Cc1cn([C@@H]2O[C@H](CO)C=C2F)c(=O)[nH]c1=O`, the IC50 in test [1] and in test [2] was greater than 1000 µM in each case. The outcome in test [3] was inactive.
On to `Cc1cn2c(nc1=O)O[C@@H]1[C@H](F)[C@H]2O[C@@H]1COC(=O)c1ccccc1`, for which the IC50 in test [1] and in test [2] was greater than 1000 µM throughout. Also, the outcome in test [3] was inactive.
Consider `Cc1cn2c(nc1=O)O[C@H]1[C@H](OC(=S)n3ccnc3)[C@@H](COC(c3ccccc3)(c3ccccc3)c3ccccc3)O[C@H]12`, for which the IC50 in test [1] and in test [2] was greater than 1000 µM in each case. In test [3], the outcome was inactive.
On to `Cc1cn2c(nc1=O)OC1CC(COC(c3ccccc3)(c3ccccc3)c3ccccc3)OC12` (centres undefined), for which the IC50 in test [1] and in test [2] was greater than 1000 µM in each case. In addition, the result in test [3] was inactive.
On to `Cc1cn(C2OC(COC(c3ccccc3)(c3ccccc3)c3ccccc3)C(F)C2N=[N+]=[N-])c(=O)[nH]c1=O` (centres undefined), for which the IC50 in test [1] and in test [2] was greater than 1000 µM throughout. Further, the outcome in test [3] was inactive.
On to `Cc1cn([C@@H]2O[C@H](CO)[C@@H](N=[N+]=[N-])[C@@H]2F)c(=O)[nH]c1=O`, for which the result in test [6] and in test [3] was inactive.
As to `Cc1cn([C@@H]2O[C@H](CO)[C@@H](N=[N+]=[N-])[C@H]2F)c(=O)[nH]c1=O`, the IC50 in test [1] and in test [2] was greater than 1000 µM in each case. Moreover, in test [3], the result was inactive.
On to `Cc1cn(C2CC(F)C(COS(C)(=O)=O)O2)c(=O)[nH]c1=O` (centres undefined), for which the IC50 in test [1] and in test [2] was greater than 1000 µM in each case. In test [3], the result was inactive.
With `Cc1cn(C2OC(COC(c3ccccc3)(c3ccccc3)c3ccccc3)CC2O)c(=O)[nH]c1=O` (centres undefined), the IC50 in test [1] and in test [2] was greater than 1000 µM in each case. Besides, the result in test [3] was inactive.
On to `Cc1cn([C@@H]2O[C@H](COC(c3ccccc3)(c3ccccc3)c3ccccc3)C[C@H]2F)c(=O)[nH]c1=O`, for which the IC50 in test [1] and in test [2] was greater than 1000 µM each time. For the same compound, the result in test [3] was inactive.
On to `Cc1cn([C@@H]2O[C@H](COC(=O)c3ccccc3)[C@@H](OS(C)(=O)=O)[C@@H]2F)c(=O)[nH]c1=O`, for which the IC50 in test [1] and in test [2] was greater than 1000 µM throughout. In addition, the outcome in test [3] was inactive.
As for `Cc1cn(C2OC(COC(c3ccccc3)(c3ccccc3)c3ccccc3)C(F)C2F)c(=O)[nH]c1=O` (centres undefined), the 50% inhibitory concentration (IC50) in test [1] and in test [2] was greater than 1000 µM throughout. For the same compound, the outcome in test [3] was inactive.
Regarding `Cc1cn(C2OC(CO)C[C@@H]2F)c(=O)[nH]c1=O` (some centres undefined), the IC50 in test [1] and in test [2] was greater than 1000 µM in each case. For the same compound, the outcome in test [3] was inactive.
On to `Cc1cn([C@@H]2O[C@H](COC(c3ccccc3)(c3ccccc3)c3ccccc3)[C@@H]3O[C@@H]32)c(=O)[nH]c1=O`, for which the IC50 in test [1] and in test [2] was greater than 1000 µM each time. Also, in test [3], the result was inactive.
For `Cc1cn([C@@H]2O[C@H](COC(c3ccccc3)(c3ccccc3)c3ccccc3)[C@@H](OS(C)(=O)=O)[C@H]2OS(C)(=O)=O)c(=O)[nH]c1=O`, the IC50 in test [1] and in test [2] was greater than 1000 µM in each case. Besides, the outcome in test [3] was inactive.
Take `Cc1cn([C@@H]2O[C@H](CO)[C@@H](F)[C@@H]2F)c(=O)[nH]c1=O`: the IC50 in test [1] and in test [2] was greater than 1000 µM each time. Besides, the result in test [3] was inactive.
Take `Nc1ccn([C@@H]2O[C@H](CO)C[C@@H]2F)c(=O)n1`: the result in test [4] was Active.
On to `Cc1cn([C@@H]2O[C@H](COC(c3ccccc3)(c3ccccc3)c3ccccc3)[C@H](O)[C@H]2F)c(=O)[nH]c1=O`, for which the IC50 in test [1] and in test [2] was greater than 1000 µM each time. The result in test [3] was inactive.
Turning to `Cc1cn(C2OC(COC(=O)c3ccccc3)C(F)C2F)c(=O)[nH]c1=S` (centres undefined), the IC50 in test [1] and in test [2] was greater than 1000 µM each time. In addition, the outcome in test [3] was inactive.
